{"source": "paper PMC7017397", "about": "(ACS Omega, 2020)", "key": {"[1]": {"test": "Plasma pharmacokinetics after a single 1 mg/kg dose", "type": "in vivo, C57BL/6J mice", "procedure,_shortened": "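Male C57BL/6J mice (10–12 weeks; n = 4 per time point) under i.p. zolazepam 50 mg/kg plus xylazine 12 mg/kg received 1 mg/kg in 5% dextrose (37 °C) by tail-vein i.v., s.c., i.p. or gavage. Terminal cardiac-puncture blood was taken into EDTA at 2.5–90 min. Plasma was spiked with internal standard, acetonitrile-deproteinized and measured by LC–MS/MS. Mean levels were fitted two-compartmentally, with AUC by linear trapezoidal rule.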"}, "[2]": {"test": "Brain pharmacokinetics after a single 1 mg/kg dose", "type": "in vivo, C57BL/6J mice", "details": "for Cmax / MRT last / Tmax / k el: C57BL/6J, mouse, 1 mg/kg; for brain drug targeting efficiency: from zero-infinity predicted AUC values", "procedure,_shortened": "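Anaesthetized (zolazepam/xylazine i.p.) male C57BL/6J mice, n = 4 per time point, were dosed 1 mg/kg by i.v., s.c., i.p. or gavage. At 2.5–90 min, after cardiac blood sampling, they were transcardially perfused with saline. Brain and spinal cord were homogenized in equal weight-volume water, spiked with internal standard, deproteinized 1:3 with cold acetonitrile and quantified by LC–MS/MS. Per-time-point means were fitted with a two-compartment model.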"}, "[3]": {"details": "brain, i.p. 1 mg/kg single dose"}, "[4]": {"details": "brain, i.v. 1 mg/kg single dose"}, "[5]": {"details": "brain, p.o. 1 mg/kg single dose"}, "[6]": {"details": "brain, s.c. 1 mg/kg single dose"}}}
{"smiles": "CC(=O)N[C@@H](Cc1ccccc1)C(=O)N[C@H]1CCCNC(=O)[C@H](CCCNC(=N)N)NC(=O)[C@H](Cc2c[nH]c3ccccc23)NC(=O)[C@@H](CC2CCCCC2)NC(=O)[C@@H]2CCCN2C1=O", "note": "[PMX53, Ac-Phe-[Orn-Pro-dCha-Trp-Arg]]", "values": [{"measurement": "CLD2_F (apparent total clearance of the drug from plasma after administration)", "setting": "[1]; i.v. 1 mg/kg single dose", "value": 84.57, "unit": "µL/min"}, {"measurement": "CL_F (apparent total body clearance of the drug from plasma)", "setting": "[1]; i.v. 1 mg/kg single dose", "value": 199.16, "unit": "µL/min"}, {"measurement": "K12 (distribution rate constant)", "setting": "[1]; i.v. 1 mg/kg single dose", "value": 2.95, "unit": "h⁻¹"}, {"measurement": "K21 (redistribution rate constant)", "setting": "[1]; i.v. 1 mg/kg single dose", "value": 4.85, "unit": "h⁻¹"}, {"measurement": "V1_F (apparent volume of central compartment)", "setting": "[1]; i.v. 1 mg/kg single dose", "value": 1.72, "unit": "mL"}, {"measurement": "V2_F (apparent volume of peripheral compartment)", "setting": "[1]; i.v. 1 mg/kg single dose", "value": 1.05, "unit": "mL"}, {"measurement": "Alpha (hybrid first-order rate constant, distribution phase)", "setting": "[1]; p.o. 1 mg/kg single dose", "value": 0.04, "unit": "min⁻¹"}, {"measurement": "Beta (hybrid first-order rate constant, elimination phase)", "setting": "[1]; p.o. 1 mg/kg single dose", "value": 0.04, "unit": "min⁻¹"}, {"measurement": "CLD2_F (apparent total clearance of the drug from plasma after administration)", "setting": "[1]; p.o. 1 mg/kg single dose", "value": "<0.01", "unit": "µL/min"}, {"measurement": "CL_F (apparent total body clearance of the drug from plasma)", "setting": "[1]; p.o. 1 mg/kg single dose", "value": 2.01, "unit": "µL/min"}, {"measurement": "K01 (absorption rate constant)", "setting": "[1]; p.o. 1 mg/kg single dose", "value": 2.92, "unit": "h⁻¹"}, {"measurement": "K12 (distribution rate constant)", "setting": "[1]; p.o. 1 mg/kg single dose", "value": "<0.001", "unit": "h⁻¹"}, {"measurement": "K21 (redistribution rate constant)", "setting": "[1]; p.o. 1 mg/kg single dose", "value": 2.58, "unit": "h⁻¹"}, {"measurement": "V1_F (apparent volume of central compartment)", "setting": "[1]; p.o. 1 mg/kg single dose", "value": 0.05, "unit": "mL"}, {"measurement": "V2_F (apparent volume of peripheral compartment)", "setting": "[1]; p.o. 1 mg/kg single dose", "value": "<0.01", "unit": "mL"}, {"measurement": "Alpha (hybrid first-order rate constant, distribution phase)", "setting": "[1]; s.c. 1 mg/kg single dose", "value": 0.04, "unit": "min⁻¹"}, {"measurement": "Beta (hybrid first-order rate constant, elimination phase)", "setting": "[1]; s.c. 1 mg/kg single dose", "value": 0.04, "unit": "min⁻¹"}, {"measurement": "CLD2_F (apparent total clearance of the drug from plasma after administration)", "setting": "[1]; s.c. 1 mg/kg single dose", "value": "<0.01", "unit": "µL/min"}, {"measurement": "CL_F (apparent total body clearance of the drug from plasma)", "setting": "[1]; s.c. 1 mg/kg single dose", "value": 0.11, "unit": "µL/min"}, {"measurement": "K01 (absorption rate constant)", "setting": "[1]; s.c. 1 mg/kg single dose", "value": 2.28, "unit": "h⁻¹"}, {"measurement": "K12 (distribution rate constant)", "setting": "[1]; s.c. 1 mg/kg single dose", "value": "<0.001", "unit": "h⁻¹"}, {"measurement": "K21 (redistribution rate constant)", "setting": "[1]; s.c. 1 mg/kg single dose", "value": 2.14, "unit": "h⁻¹"}, {"measurement": "V1_F (apparent volume of central compartment)", "setting": "[1]; s.c. 1 mg/kg single dose", "value": "<0.01", "unit": "mL"}, {"measurement": "V2_F (apparent volume of peripheral compartment)", "setting": "[1]; s.c. 1 mg/kg single dose", "value": "<0.01", "unit": "mL"}, {"measurement": "Cmax", "setting": "[2]; brain, ip", "value": 48.1, "unit": "ng/g"}, {"measurement": "MRT last", "setting": "[2]; brain, ip", "value": 40.8, "unit": "min"}, {"measurement": "Tmax", "setting": "[2]; brain, ip", "value": 10.4, "unit": "min"}, {"measurement": "k el", "setting": "[2]; brain, ip", "value": 0.0002, "unit": "s⁻¹"}, {"measurement": "Cmax", "setting": "[2]; brain, iv", "value": 74.1, "unit": "ng/g"}, {"measurement": "MRT last", "setting": "[2]; brain, iv", "value": 42, "unit": "min"}, {"measurement": "k el", "setting": "[2]; brain, iv", "value": 0.0001, "unit": "s⁻¹"}, {"measurement": "Cmax", "setting": "[2]; brain, po", "value": 77, "unit": "ng/g"}, {"measurement": "MRT last", "setting": "[2]; brain, po", "value": 40.8, "unit": "min"}, {"measurement": "Tmax", "setting": "[2]; brain, po", "value": 14.9, "unit": "min"}, {"measurement": "k el", "setting": "[2]; brain, po", "value": 0.000122, "unit": "s⁻¹"}, {"measurement": "Cmax", "setting": "[2]; brain, sc", "value": 120, "unit": "ng/g"}, {"measurement": "MRT last", "setting": "[2]; brain, sc", "value": 42, "unit": "min"}, {"measurement": "Tmax", "setting": "[2]; brain, sc", "value": 19.9, "unit": "min"}, {"measurement": "k el", "setting": "[2]; brain, sc", "value": 0.000189, "unit": "s⁻¹"}, {"measurement": "Alpha (hybrid first-order rate constant, distribution phase)", "setting": "[2]; [3]", "value": 9.22, "unit": "h⁻¹"}, {"measurement": "Beta (hybrid first-order rate constant, elimination phase)", "setting": "[2]; [3]", "value": 0.30, "unit": "h⁻¹"}, {"measurement": "CLD2_F (apparent total clearance of the drug after administration)", "setting": "[2]; [3]", "value": "25.61 ng/(min ng/g)"}, {"measurement": "CL_F (apparent total body clearance of the drug)", "setting": "[2]; [3]", "value": "3.77 ng/(min ng/g)"}, {"measurement": "K01 (absorption rate constant)", "setting": "[2]; [3]", "value": 9.06, "unit": "h⁻¹"}, {"measurement": "K12 (distribution rate constant)", "setting": "[2]; [3]", "value": 4.92, "unit": "h⁻¹"}, {"measurement": "K21 (redistribution rate constant)", "setting": "[2]; [3]", "value": 3.87, "unit": "h⁻¹"}, {"measurement": "V1_F (apparent volume of central compartment)", "setting": "[2]; [3]", "value": "0.31 μg/(ng/g)"}, {"measurement": "V2_F (apparent volume of peripheral compartment)", "setting": "[2]; [3]", "value": "0.40 μg/(ng/g)"}, {"measurement": "Alpha (hybrid first-order rate constant, distribution phase)", "setting": "[2]; [4]", "value": 35.52, "unit": "h⁻¹"}, {"measurement": "Beta (hybrid first-order rate constant, elimination phase)", "setting": "[2]; [4]", "value": 0.20, "unit": "h⁻¹"}, {"measurement": "CLD2_F (apparent total clearance of the drug after administration)", "setting": "[2]; [4]", "value": "107.59 ng/(min ng/g)"}, {"measurement": "CL_F (apparent total body clearance of the drug)", "setting": "[2]; [4]", "value": "2.43 ng/(min ng/g)"}, {"measurement": "K12 (distribution rate constant)", "setting": "[2]; [4]", "value": 15.95, "unit": "h⁻¹"}, {"measurement": "K21 (redistribution rate constant)", "setting": "[2]; [4]", "value": 19.41, "unit": "h⁻¹"}, {"measurement": "V1_F (apparent volume of central compartment)", "setting": "[2]; [4]", "value": "0.40 μg/(ng/g)"}, {"measurement": "V2_F (apparent volume of peripheral compartment)", "setting": "[2]; [4]", "value": "0.33 μg/(ng/g)"}, {"measurement": "Vss (apparent volume of distribution at a steady state)", "setting": "[2]; [4]", "value": "0.74 μg/(ng/g)"}, {"measurement": "Alpha (hybrid first-order rate constant, distribution phase)", "setting": "[2]; [5]", "value": 1.68, "unit": "h⁻¹"}, {"measurement": "Beta (hybrid first-order rate constant, elimination phase)", "setting": "[2]; [5]", "value": 0.26, "unit": "h⁻¹"}, {"measurement": "CLD2_F (apparent total clearance of the drug after administration)", "setting": "[2]; [5]", "value": "2.68 ng/(min ng/g)"}, {"measurement": "CL_F (apparent total body clearance of the drug)", "setting": "[2]; [5]", "value": "2.28 ng/(min ng/g)"}, {"measurement": "K01 (absorption rate constant)", "setting": "[2]; [5]", "value": 11.20, "unit": "h⁻¹"}, {"measurement": "K12 (distribution rate constant)", "setting": "[2]; [5]", "value": 0.51, "unit": "h⁻¹"}, {"measurement": "K21 (redistribution rate constant)", "setting": "[2]; [5]", "value": 0.99, "unit": "h⁻¹"}, {"measurement": "V1_F (apparent volume of central compartment)", "setting": "[2]; [5]", "value": "0.31 μg/(ng/g)"}, {"measurement": "V2_F (apparent volume of peripheral compartment)", "setting": "[2]; [5]", "value": "0.16 μg/(ng/g)"}, {"measurement": "Alpha (hybrid first-order rate constant, distribution phase)", "setting": "[2]; [6]", "value": 3.48, "unit": "h⁻¹"}, {"measurement": "Beta (hybrid first-order rate constant, elimination phase)", "setting": "[2]; [6]", "value": 0.41, "unit": "h⁻¹"}, {"measurement": "CLD2_F (apparent total clearance of the drug after administration)", "setting": "[2]; [6]", "value": "2.91 ng/(min ng/g)"}, {"measurement": "CL_F (apparent total body clearance of the drug)", "setting": "[2]; [6]", "value": "1.75 ng/(min ng/g)"}, {"measurement": "K01 (absorption rate constant)", "setting": "[2]; [6]", "value": 5.81, "unit": "h⁻¹"}, {"measurement": "K12 (distribution rate constant)", "setting": "[2]; [6]", "value": 1.13, "unit": "h⁻¹"}, {"measurement": "K21 (redistribution rate constant)", "setting": "[2]; [6]", "value": 2.07, "unit": "h⁻¹"}, {"measurement": "V1_F (apparent volume of central compartment)", "setting": "[2]; [6]", "value": "0.15 μg/(ng/g)"}, {"measurement": "V2_F (apparent volume of peripheral compartment)", "setting": "[2]; [6]", "value": "0.08 μg/(ng/g)"}, {"measurement": "brain drug targeting efficiency", "setting": "[2]; i.p. 1 mg/kg", "value": 0.71}, {"measurement": "brain drug targeting efficiency", "setting": "[2]; p.o. 1 mg/kg", "value": 8.21}, {"measurement": "brain drug targeting efficiency", "setting": "[2]; s.c. 1 mg/kg", "value": 1.37}]}
